Values joined by “and” are separate entries in the source; they are usually repeats but may differ in a detail not shown here. Equal values may be shown once. Read-outs that look alike come from different tables or passages of the source.
Assays:
plasma proteins = settings: cited from earlier work
[1] = cited from earlier work; for half-life (T1/2): humans
[2] = Monkey mass balance and urine metabolite profile; assay type: in vivo, Macaca fascicularis monkeys; settings: 30 mg/kg, urine 0–24 hours
[3] = assay type: in vivo, human (healthy men); settings: human
[4] = Rat mass balance and urine metabolite profile; assay type: in vivo, Sprague Dawley rats; settings: rat (Sprague Dawley), 50 mg/kg, urine 0–24 hours
How it was run: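 Sprague Dawley rats received 50 mg/kg [14C]-test compound by gavage in ultrapure water. Urine, feces and cage wash were collected from 3 males and 3 females pre-dose and at 0–8, 8–24, 24–48 and 48–72 h. A second study collected urine from 3 males to 24 h. Radioactivity was counted by liquid scintillation as % of dose. Urinary analytes were measured by LC–MS/MS (50–24,750 ng/mL), with and without deconjugation (15 h, 37°C).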

[5] = Human mass balance and urine metabolite profile; assay type: in vivo, human (healthy men); settings: 60 mg, urine 0–120 hours
How it was run: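 Open-label single-centre study in healthy young men. Each took one oral 5 mL solution of 60 mg [14C]-test compound (3.7 MBq), about 30 min after starting breakfast. Urine was collected in intervals to 120 h and feces in 24-h intervals to 120 h. Radioactivity was read by liquid scintillation and reported as % of dose. Urinary analytes were measured by LC–MS/MS (1–5,000 ng/mL) before and after β-glucuronidase/sulfatase deconjugation (15 h, 37°C).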

[6] = Rat plasma PK and plasma metabolite profile after oral [14C]-levomilnacipran; assay type: in vivo, Sprague Dawley rats
How it was run: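 Male Sprague Dawley rats were gavaged with 50 mg/kg [14C]-test compound. Aortic blood was drawn under isoflurane into lithium heparin, three rats per time, from 0.25 to 72 h (second study: 1–10 h). Plasma radioactivity was counted by liquid scintillation. Parent and N-desethyl metabolite were measured by LC–MS/MS (1–500 ng/mL), and conjugates after β-glucuronidase/sulfatase deconjugation. Cmax and AUC came from non-compartmental analysis.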

[7] = Sprague Dawley, rat, plasma, po, 50 mg/kg

For `CN(C)CC(c1ccc(O)cc1)C1(O)CCCCC1` (stereo not drawn) [desvenlafaxine], which plasma protein binding (plasma proteins) is on record?
The plasma protein binding was 30%.

What about the “Urinary excretion as unchanged (parent) drug” value [1] of the same compound?
The value was 45%.

And the “half-life (T1/2)” value [1]?
Its value is 11 h.

Which results are given for `COc1ccc(C(CN(C)C)C2(O)CCCCC2)cc1` (stereo not drawn) [venlafaxine]?
plasma protein binding (plasma proteins): 27%; half-life (T1/2) [1]: 5 h

What does the source list for `CCN(CC)C(=O)C1(c2ccccc2)CC1CN` (stereo not drawn) [milnacipran]?
plasma protein binding (plasma proteins): 13%; half-life (T1/2) [1]: 8 h

Which “Mean urinary excretion of compound” value [2] does the source give for `CCN(CC)C(=O)[C@@]1(c2ccccc2)C[C@H]1CN` [Levomilnacipran, levomilnacipran] here?
The value was 35.5 % of administered dose.

What about the “Contribution to total radioactivity plasma exposure (area under the curve)” value ([3]; 60 mg oral) of the same compound?
Its value is 45.1%.

And the “Contribution to total plasma radioactivity at peak plasma levels” value ([3]; from average peak plasma concentrations)?
The value was 61.0%.

And the “Share of total plasma radioactivity” value ([3]; within 12 hours of dosing)?
Its value is 52.9%.

What about the AUC(0-inf) ([3]; male, plasma, po, 60 mg) of the same compound?
The AUC(0-inf) was 2090 ng·h/mL.

What about the AUC(0-t) ([3]; male, plasma, po, 60 mg) of the same compound?
Its AUC(0-t) is 2060 ng·h/mL.

What about the Cmax ([3]; male, plasma, po, 60 mg) of the same compound?
Its Cmax is 179 ng/mL.

And the Tmax ([3]; male, plasma, po, 60 mg)?
Its Tmax is 2.75 h.

What about the half-life ([3]; male, plasma, po, 60 mg) of the same compound?
The half-life was 10.4 h.

What about the “Mean urinary excretion of compound” value [4] of the same compound?
Its value is 40.2 % of administered dose.

What about the “Mean urinary excretion of compound” value [5] of the same compound?
Its value is 58.4 % of administered dose.

And the “Mean urinary excretion of compound” value ([5]; listed as levomilnacipran)?
Its value is 58.4 % of administered dose and 58 % of administered dose.

And the AUC(0-inf) [6, 7]?
The AUC(0-inf) was 16600 ng·h/mL.

And the AUC(0-t) [6, 7]?
Its AUC(0-t) is 16600 ng·h/mL.

What about the Cmax [6, 7] of the same compound?
Its Cmax is 8060 ng/mL.

And the Tmax [6, 7]?
The Tmax was 0.5 h.

What about the “Share of circulating total radioactivity” value ([6]; male rats, 50 mg/kg oral) of the same compound?
Its value is “about 60%”.

For `CNCC[C@H](Oc1cccc2ccccc12)c1cccs1` [duloxetine], which plasma protein binding (plasma proteins) is on record?
Its plasma protein binding is “greater than 90%”.

And the “Urinary excretion as unchanged (parent) drug” value [1]?
Its value is “less than 1%”.

What about the “half-life (T1/2)” value [1] of the same compound?
The value was 12 h.

— article PMC4484650 (Drug Design, Development and Therapy, 2015)
